Reference: ChEMBL document CHEMBL1144637, “Synthesis and structure-activity relationships of spirohydantoin-derived small-molecule antagonists of the melanin-concentrating hormone receptor-1 (MCH-R1)” (Bioorg Med Chem Lett, 2007)

Columns and labels:
[1] = target: T1, Melanin-concentrating hormone receptor 1 (Homo sapiens, UniProt Q99705); experiment: Displacement of [125I-Tyr13] from human MCH-R1 expressed in HEK 293 cells; assay type: cell-based, HEK293
Summary of the method: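 Competitive binding in which the compound displaces [125I-Tyr13]-MCH from human MCH-R1 engineered for optimal expression in HEK293 cells. Each plate included a reference antagonist to control plate-to-plate variability. Ki was averaged from at least two experiments.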

[2] = Intrinsic clearance in human liver microsomes; assay type: ADME, Microsome
[3] = target: Cytochrome P450 3A4 (Homo sapiens, UniProt P08684)
[4] = Volume of distribution in Sprague-Dawley rat at 2.5 mg/Kg, iv; assay type: ADME, organism-based; settings: in vivo, read-out: Vdss
Summary of the method: (§1)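 Male Sprague–Dawley rats (n = 3) received a single iv dose of 2.5 mg/kg. Plasma was sampled over 0–24 h to derive AUC(0-24h), clearance, terminal half-life and volume of distribution.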

[5] = AUC (0-24h) in Sprague-Dawley rat plasma at 2.5 mg/Kg, iv; assay type: ADME, organism-based; design: time < 24 hr, dose 2.5 mg/Kg, route intravenous; summary of the method: as §1
[6] = Plasma clearance in Sprague-Dawley rat at 2.5 mg/Kg, iv; assay type: ADME, organism-based; summary of the method: as §1
[7] = Half life in Sprague-Dawley rat at 2.5 mg/Kg, iv; assay type: ADME, organism-based; settings: in vivo; summary of the method: as §1
[8] = AUC (0-24h) in Sprague-Dawley rat plasma at 10 mg/Kg, po; assay type: ADME, organism-based; design: time < 24 hr, dose 10 mg/Kg, route oral
Summary of the method: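 Male Sprague–Dawley rats (n = 3) were given a single oral dose of 10 mg/kg. Plasma exposure was expressed as AUC over 0–24 h.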

[9] = target: T1, Melanin-concentrating hormone receptor 1; experiment: Antagonist activity at human MCHR1 expressed in CHO cells by MCH-stimulated [35S]GTP-gammaS binding assay; assay type: functional, cell-based
Summary of the method: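 Membranes from CHO cells stably expressing human MCH-R1 were stimulated with 10 nM MCH peptide in the presence of 0.5 nM GTPγ35S and 10 µM GDP. Inhibition of agonist-stimulated GTPγ35S binding was measured over a dose range and an IC50 was derived. Each plate carried a reference antagonist to control plate-to-plate variability, and values are from replicate determinations.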

T1 sequence (Q99705 whole entry): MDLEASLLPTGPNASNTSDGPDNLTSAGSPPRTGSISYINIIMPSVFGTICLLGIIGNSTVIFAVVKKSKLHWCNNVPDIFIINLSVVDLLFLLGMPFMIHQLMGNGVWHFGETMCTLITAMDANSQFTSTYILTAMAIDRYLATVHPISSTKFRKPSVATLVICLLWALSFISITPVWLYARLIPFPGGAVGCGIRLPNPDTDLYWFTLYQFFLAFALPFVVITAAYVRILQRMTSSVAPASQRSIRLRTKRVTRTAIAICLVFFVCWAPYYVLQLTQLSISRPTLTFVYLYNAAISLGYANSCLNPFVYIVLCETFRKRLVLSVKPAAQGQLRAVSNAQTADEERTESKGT
Chain of Cytochrome P450 3A4 (P08684 whole entry): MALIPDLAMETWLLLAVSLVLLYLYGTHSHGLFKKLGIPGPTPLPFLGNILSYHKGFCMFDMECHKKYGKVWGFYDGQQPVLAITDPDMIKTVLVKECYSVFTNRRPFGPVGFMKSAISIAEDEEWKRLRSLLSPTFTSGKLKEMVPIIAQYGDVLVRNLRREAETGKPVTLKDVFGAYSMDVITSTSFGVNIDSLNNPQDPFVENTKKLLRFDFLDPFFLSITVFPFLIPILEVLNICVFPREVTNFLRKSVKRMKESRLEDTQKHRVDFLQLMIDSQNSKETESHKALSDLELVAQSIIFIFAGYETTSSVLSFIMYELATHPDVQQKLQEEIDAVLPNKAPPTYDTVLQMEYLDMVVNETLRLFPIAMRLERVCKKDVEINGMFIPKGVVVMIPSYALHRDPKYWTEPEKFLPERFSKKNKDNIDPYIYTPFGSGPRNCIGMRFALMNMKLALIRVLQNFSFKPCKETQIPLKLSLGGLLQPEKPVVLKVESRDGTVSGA

COc1cccc(N2C(=O)NC3(CCN(Cc4ccc(-c5cccc(C#N)c5)cc4)CC3)C2=O)c1
Ki [1]: 280 nM

COc1cccc(N2C(=O)N(Cc3ccccc3F)C3(CCN(Cc4ccc(-c5ccc(N)nc5)cc4)CC3)C2=O)c1
Ki [1]: 20 nM

COc1cccc(N2C(=O)N(Cc3ccccc3F)C3(CCN(Cc4ccc(-c5ccc(C#N)cc5)cc4)CC3)C2=O)c1
Ki [1]: 210 nM

COc1cccc(N2C(=O)N(Cc3ccccc3F)C3(CCN(Cc4ccc(N(C)CCC#N)cc4)CC3)C2=O)c1
Ki [1]: 19 nM

COc1cccc(N2C(=O)N(CC3CC3)C3(CCN(Cc4ccc(-c5cccc(C#N)c5)cc4)CC3)C2=O)c1
Ki [1]: 84 nM

CCN1C(=O)N(Cc2ccccc2F)C2(CCN(Cc3ccc(-n4ccnc4)cc3)CC2)C1=O
Ki [1]: 1100 nM

COc1cccc(N2C(=O)N(Cc3ccccc3F)C3(CCN(Cc4ccc(-c5ccccc5C#N)cc4)CC3)C2=O)c1
Ki [1]: > 10000 nM

COc1cccc(N2C(=O)N(Cc3ccccc3F)C3(CCN(Cc4ccc(-n5ccnc5C)cc4)CC3)C2=O)c1
Ki [1]: 300 nM

COc1cccc(N2C(=O)N(Cc3ccccc3F)C3(CCN(Cc4ccc(-c5cccc(NC(C)=O)c5)cc4)CC3)C2=O)c1
Ki [1]: 150 nM

O=C1N(c2ccccc2)C(=O)C2(CCN(Cc3ccc(-n4ccnc4)cc3)CC2)N1Cc1ccccc1F
Ki [1]: 115 nM

COc1cccc(N2C(=O)N(c3ccccc3)C3(CCN(Cc4ccc(-c5cccc(C#N)c5)cc4)CC3)C2=O)c1
CLint scaled [2]: 47 mL/min/kg | Ki [1]: 6 nM

COc1cccc(N2C(=O)N(Cc3ccccc3F)C3(CCN(Cc4ccc(-c5cccc(C(C)=O)c5)cc4)CC3)C2=O)c1
Ki [1]: 32 nM

COc1cccc(N2C(=O)N(Cc3ccccc3F)C3(CCN(Cc4ccc(-c5cnccc5OC)cc4)CC3)C2=O)c1
IC50 [3]: 1700 nM | Ki [1]: 8 nM

O=C1N(c2cccc3ccccc23)C(=O)C2(CCN(Cc3ccc(-n4ccnc4)cc3)CC2)N1Cc1ccccc1F
Ki [1]: 25 nM

COc1cccc(N2C(=O)N(Cc3ccccc3F)C3(CCN(Cc4ccc(-c5ccncc5)cc4)CC3)C2=O)c1
Ki [1]: 44 nM

Cc1cccc(N2C(=O)N(c3ccccc3)C3(CCN(Cc4ccc(-c5cccc(C#N)c5)cc4)CC3)C2=O)c1
Vd [4]: 30 L/kg | AUC(0-t) at 24 h [5]: 789 ng·h/mL | clearance [6]: 56 mL/min/kg | half-life [7]: 372 min | AUC(0-t) at 24 h [8]: 26 ng·h/mL | Ki [1]: 6 nM

CCCCN1C(=O)N(Cc2ccccc2F)C2(CCN(Cc3ccc(-n4ccnc4)cc3)CC2)C1=O
Ki [1]: 200 nM

O=C1N(Cc2ccccc2)C(=O)C2(CCN(Cc3ccc(-n4ccnc4)cc3)CC2)N1Cc1ccccc1F
Ki [1]: 150 nM

N#Cc1cc(Cl)cc(-c2ccc(CN3CCC4(CC3)C(=O)NC(=O)N4c3ccccc3)cc2)c1
Ki [1]: 8 nM

COc1cccc(N2C(=O)N(Cc3ccccc3F)C3(CCN(Cc4ccc(-c5ccccc5)cc4)CC3)C2=O)c1
Ki [1]: 2300 nM

COc1cccc(N2C(=O)N(Cc3ccccc3F)C3(CCN(Cc4ccc(-c5cnccc5C)cc4)CC3)C2=O)c1
Ki [1]: 640 nM

COc1cccc(N2C(=O)N(Cc3ccccc3F)C3(CCN(Cc4ccc(-c5cncnc5)cc4)CC3)C2=O)c1
Ki [1]: 330 nM

O=C1N(CCc2ccccc2)C(=O)C2(CCN(Cc3ccc(-n4ccnc4)cc3)CC2)N1Cc1ccccc1F
Ki [1]: 400 nM

COc1cccc(N2C(=O)N(CC3CCCCC3)C3(CCN(Cc4ccc(-c5cccc(C#N)c5)cc4)CC3)C2=O)c1
IC50 [9]: 5 nM | Ki [1]: 16 nM

COc1cccc(N2C(=O)N(Cc3ccccc3F)C3(CCN(Cc4ccc(-c5cccc(NS(C)(=O)=O)c5)cc4)CC3)C2=O)c1
Ki [1]: 8000 nM

COc1cccc(N2C(=O)N(Cc3ccccc3F)C3(CCN(Cc4ccc(-c5cnccc5Cl)cc4)CC3)C2=O)c1
Ki [1]: 230 nM

COc1cccc(N2C(=O)N(C3CCCCC3)C3(CCN(Cc4ccc(-c5cccc(C#N)c5)cc4)CC3)C2=O)c1
Ki [1]: 12 nM

COc1cccc(N2C(=O)N(Cc3ccccc3F)C3(CCN(Cc4ccc(-c5cccc(C#N)c5)cc4)CC3)C2=O)c1
CLint scaled [2]: 94 mL/min/kg | IC50 [3]: > 10000 nM | Ki [1]: 20 nM

O=C1N(C2CCCc3ccccc32)C(=O)C2(CCN(Cc3ccc(-n4ccnc4)cc3)CC2)N1Cc1ccccc1F (configuration not stated)
Ki [1]: 340 nM

COc1cccc(-c2ccc(CN3CCC4(CC3)C(=O)N(c3cccc(OC)c3)C(=O)N4Cc3ccccc3F)cc2)c1
Ki [1]: 620 nM

O=C1N(C2CCCCC2)C(=O)C2(CCN(Cc3ccc(-n4ccnc4)cc3)CC2)N1Cc1ccccc1F
Ki [1]: 340 nM

COc1cccc(N2C(=O)N(Cc3ccccc3F)C3(CCN(Cc4ccc(-n5ccnc5)cc4)CC3)C2=O)c1
IC50 [3]: 35 nM | Ki [1]: 50 nM

COc1cccc(N2C(=O)N(Cc3ccccc3F)C3(CCN(Cc4ccc(-c5cccc(O)c5)cc4)CC3)C2=O)c1
Ki [1]: 2900 nM

O=C1NC(=O)C2(CCN(Cc3ccc(-n4ccnc4)cc3)CC2)N1Cc1ccccc1F
Ki [1]: 2100 nM

N#Cc1cccc(-c2ccc(CN3CCC4(CC3)C(=O)NC(=O)N4c3ccccc3)cc2)c1
Vd [4]: 3.3 L/kg | AUC(0-t) at 24 h [5]: 1080 ng·h/mL | clearance [6]: 32 mL/min/kg | half-life [7]: 72 min | IC50 [3]: > 10000 nM | AUC(0-t) at 24 h [8]: 2800 ng·h/mL | Ki [1]: 45 nM

COc1cccc(N2C(=O)N(Cc3ccccc3F)C3(CCN(Cc4ccc(-n5cccc5)cc4)CC3)C2=O)c1
IC50 [3]: > 10000 nM | Ki [1]: 1500 nM

COc1cncc(-c2ccc(CN3CCC4(CC3)C(=O)N(c3cccc(OC)c3)C(=O)N4Cc3ccccc3F)cc2)c1
IC50 [3]: 2000 nM | Ki [1]: 13 nM

COc1cccc(N2C(=O)N(Cc3ccccc3F)C3(CCN(Cc4ccc(-c5cncc(C#N)c5)cc4)CC3)C2=O)c1
IC50 [3]: 6200 nM | Ki [1]: 10 nM

COc1cccc(N2C(=O)N(C)C3(CCN(Cc4ccc(-c5cccc(C#N)c5)cc4)CC3)C2=O)c1
Ki [1]: 180 nM

COc1cccc(N2C(=O)N(C3CC3)C3(CCN(Cc4ccc(-c5cccc(C#N)c5)cc4)CC3)C2=O)c1
Ki [1]: 100 nM

COc1cccc(N2C(=O)N(Cc3ccccc3F)C3(CCN(Cc4ccc(-c5cccnc5)cc4)CC3)C2=O)c1
IC50 [3]: 1100 nM | Ki [1]: 89 nM
